Most compounds without a hit are left out; they make up all but 1.5% or so of the library.
APJ antagonist = antagonists of human apelin receptor APJ, primary screen, CHO-K1 cells, beta-arrestin complementation, luminescence | P35414 | 330,000 tested, 0.32% active | inhibition, % at 20 µM;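 active = inhibition above about 40% at 20 µM, limit read from the data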;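 also: cells challenged with 10 nM apelin-13 agonist together with compound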
APJ agonist = agonists of human apelin receptor APJ, primary screen, CHO-K1 cells, PathHunter beta-arrestin, luminescence | P35414 | 330,000 tested, 0.11% active | activation, % at 20 µM | 0% DMSO wells, 100% apelin;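 active = activation more than six SD over the plate average, tested at 20 µM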
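Assay system: CHO-K1 cells stably expressing ProLink-tagged human APJ and arrestin–beta-gal acceptor. Compound dosing: 20 µM single point, 1% DMSO. Times: 16-18 h seeding, 90 min dark compound exposure, 60 min detection. Detection: beta-gal luminescence. Evaluation: APJ–arrestin association signal. Controls: negative DMSO alone, positive Apelin-13 at 10 nM.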
CCR6 antag = CCR6 receptor antagonists, primary screen, cell-based, CHO-K1, luminescence, beta-arrestin, uHTS. C-C chemokine receptor type 6 (Homo sapiens), P51684. CHO-K1 CCR6 PathHunter beta-arrestin, CCL20-stimulated. inhibition, % at 20 µM. 340,000 tested, 0.49% active;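 active = compounds whose inhibition of the agonist-driven luminescence signal at 20 µM reaches about 50%, limit read from the data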;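 also: cells stimulated with CCL20 at 14 nM final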
CXCR6 block = CXCR6 receptor inhibitors, primary screen, cell-based, beta-arrestin, luminescence, CHO-K1 PathHunter, 1536-well | C-X-C chemokine receptor type 6 (Homo sapiens), O00574 | inhibition, % at 20 µM | AID 602244, 2012 | 360,000 tested, 0.36% active; in the data active = inhibition above about 34%, passing the limit was not always enough;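 also: antagonist mode with CXCL16 agonist at 10 nM final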
Target sequence (O00574 whole entry, looked up): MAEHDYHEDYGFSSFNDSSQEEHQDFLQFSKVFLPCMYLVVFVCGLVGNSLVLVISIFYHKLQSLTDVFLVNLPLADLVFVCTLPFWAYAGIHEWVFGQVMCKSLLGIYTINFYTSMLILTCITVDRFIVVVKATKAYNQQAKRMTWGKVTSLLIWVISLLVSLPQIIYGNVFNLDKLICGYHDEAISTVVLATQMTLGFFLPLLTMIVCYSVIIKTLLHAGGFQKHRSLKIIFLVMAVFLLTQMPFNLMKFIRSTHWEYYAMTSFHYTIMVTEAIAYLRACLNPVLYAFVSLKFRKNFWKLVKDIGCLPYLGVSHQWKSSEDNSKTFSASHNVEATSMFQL
EBI2 block = EBI2 receptor antagonists, beta-arrestin recruitment, primary screen, cell-based, luminescence, 7a,25-OHC stimulation, uHTS. inhibition, % at 5 µM. G-protein coupled receptor 183 (Homo sapiens), P32249. 7a,25-OHC stimulated. 360,000 tested, 0.81% active; in the data active = inhibition above about 38%;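 also: enzyme fragment complementation signal reports receptor beta-arrestin coupling in cells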
Target sequence (P32249 whole entry, looked up, the tested form may be a part): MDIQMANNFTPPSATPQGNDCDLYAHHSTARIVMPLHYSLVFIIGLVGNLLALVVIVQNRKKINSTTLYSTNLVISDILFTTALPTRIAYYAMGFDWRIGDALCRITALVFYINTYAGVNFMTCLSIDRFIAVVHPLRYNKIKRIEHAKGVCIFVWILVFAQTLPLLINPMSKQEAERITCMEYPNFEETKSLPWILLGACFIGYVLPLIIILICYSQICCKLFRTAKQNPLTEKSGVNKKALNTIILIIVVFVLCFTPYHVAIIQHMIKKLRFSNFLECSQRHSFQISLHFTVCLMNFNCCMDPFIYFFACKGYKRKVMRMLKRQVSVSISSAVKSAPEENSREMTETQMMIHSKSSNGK
EBI2 antag conf = EBI2 antagonist hit retest, beta-arrestin, confirmation, cell-based, single concentration, luminescence, 7a,25-OHC stimulation | inhibition, % at 5 µM | 2,400 tested, 29% active | shares compounds with EBI2 block | 7a,25-OHC antagonism;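 active = inhibition of at least 50%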
EBI2 agonist = EBI2 agonist activity of antagonist hits, confirmation, counter-screen for EBI2 antagonist project, cell-based, single concentration, agonist mode, luminescence | 2,400 tested, under 10 active | shares compounds with EBI2 block | activation, % at 5 µM | AID 652000, 2013 | EBI2-expressing cells, 60 min; 0% vehicle, 100% 7α,25-dihydroxycholesterol control;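 active = activation of at least 50%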
bGal cs = E. coli beta-galactosidase enzyme inhibition, confirmation, counter-screen for EBI2 antagonist project, biochemical, luminescence, single concentration; shares compounds with EBI2 block; purified beta-galactosidase, luminescent Galacton Star, 15 min; inhibition, % at 5 µM; 2,400 tested, 1% active; AID 652176, 2013;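 active = replicate-average signal at least 3 plate SD below neutral wells, shown as high inhibition, flagging enzyme-inhibiting false positives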;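 also: higher means stronger loss of beta-gal luminescence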
Each line names hits and unclear results; the compound was inactive in the other large screens (follow-up assays come after a bar, where shown).

O=C(Nc1ccc2ccccc2c1)c1ccc(NS(=O)(=O)c2ccc(Br)s2)cc1	EBI2 block 44 | EBI2 antag conf inactive | EBI2 agonist inactive | bGal cs inactive
Cc1sc2ncnc(N3CCC(C(=O)NNC(=O)COc4ccc(Cl)cc4)CC3)c2c1C	EBI2 block 51.3 (no result: APJ antagonist, APJ agonist) | EBI2 antag conf inactive | EBI2 agonist inactive | bGal cs inactive
O=C(C1CC1)N1N=C(c2ccc(Cl)cc2)CC1(O)C(F)(F)F (stereo unspecified)	none
O=C(/C=C/c1ccc2c(c1)OCO2)N1CCN(c2ccc(Cl)cc2)CC1	EBI2 block 47 | EBI2 antag conf inactive | EBI2 agonist inactive | bGal cs inactive
O=C(C=Cc1ccccc1)c1ccc([N+](=O)[O-])cc1	none (no result: APJ antagonist, APJ agonist)
Cc1ccc(C(=O)N2CCN(C/C=C/c3ccccc3)CC2)cc1S(=O)(=O)N1CCOCC1	none (no result: APJ antagonist, APJ agonist)
Cc1ccc2oc(=O)c3cnn(CC(=O)N4CCCCC4C)c3c2c1 (stereo unspecified)	none
CCc1ccc(CNC(=O)C2CCN(S(=O)(=O)N3CCC4(CC3)OCCO4)CC2)cc1	EBI2 block 47 | EBI2 antag conf inactive | EBI2 agonist inactive | bGal cs inactive
CC(NC(=O)COC(=O)c1cc(=O)c2ccccc2o1)c1ccccc1 (stereo unspecified)	none
CC1(C(=O)NCc2ccccc2Br)CCN1Cc1csc2ccccc12 (stereo unspecified)	EBI2 block 61.4 (no result: APJ antagonist, APJ agonist, CCR6 antag) | EBI2 antag conf 51.0 | EBI2 agonist inactive | bGal cs inactive
CN1CCN(CCC(=O)Nc2cccc(Br)c2)CC1	none
COc1ccc(-c2cc3nc(-c4ccccc4)cc(N4CCCC(O)C4)n3n2)cc1 (stereo unspecified)	EBI2 block 66.2 | EBI2 antag conf 55.1 | EBI2 agonist inactive | bGal cs inactive
CN(C)S(=O)(=O)N1CCN(CC(O)COc2ccc3cc(Br)ccc3c2)CC1 (stereo unspecified)	EBI2 block 85 | EBI2 antag conf 67 | EBI2 agonist inactive | bGal cs inactive
COc1ccc(CCNC(=O)C23CN(Cc4ccccc4)CC2C(c2cccc([N+](=O)[O-])c2)=NO3)cc1 (stereo unspecified)	EBI2 block 52 | EBI2 antag conf inactive | EBI2 agonist inactive | bGal cs inactive
COc1ccc(NC(=O)c2ccc3c(c2)C(=O)N(CC2CCCO2)C3=O)cc1O (stereo unspecified)	none
COc1ccc2[nH]cc(/C=C/c3cc[n+](C)cc3)c2c1	none
O=C(Nc1ccc(S(=O)(=O)N2CCCC2)cc1)C1CC(=O)N(c2ccccc2)C1 (stereo unspecified)	none
O=C(Nc1ccccc1)N1CCC(c2nc(-c3ccc(S(=O)(=O)N4CCOCC4)cc3)no2)CC1	EBI2 block 44.7 | EBI2 antag conf inactive | EBI2 agonist inactive | bGal cs inactive
O=C(C[C@H]1C[C@@H]2c3cc(NC(=O)c4cccnc4)ccc3O[C@@H]2[C@H](CO)O1)NCc1ccncc1	none (no result: APJ antagonist, APJ agonist, CCR6 antag)
O=C(COC(=O)/C=C/c1cccs1)NC(c1ccccc1)c1ccccc1	EBI2 block 61.6 | EBI2 antag conf inactive | EBI2 agonist inactive | bGal cs inactive
O=S(=O)(c1ccc(Cl)cc1)N1CCN(Cc2ccc(O)c3ncccc23)CC1	none
COc1cc(/C=C2/CCc3ccccc3C2=O)cc(OC)c1OC	none
Cc1ccc(C(=O)C=Cc2cccc(C)c2)cc1	none (no result: APJ antagonist, APJ agonist)
CS(=O)(=O)c1nc(-c2ccccc2)cc(-c2ccccc2)c1C#N	EBI2 block 56 | EBI2 antag conf 55 | EBI2 agonist inactive | bGal cs inactive
COc1ccc(Cc2nnc(Nc3ccccc3)s2)cc1Br	EBI2 block 35.4 | EBI2 antag conf inactive | EBI2 agonist inactive | bGal cs inactive
Cn1cccc1CC(=O)N/N=C\c1ccccc1	EBI2 block 44 | EBI2 antag conf inactive | EBI2 agonist inactive | bGal cs inactive
Cc1cc(N2CCN(C(C(=O)NC3CCCC3)c3ccc(F)cc3)CC2)c2ccccc2n1 (stereo unspecified)	none (no result: APJ antagonist, APJ agonist, CCR6 antag, CXCR6 block)
CCc1ccc(/C=C\C(=O)N2CCCC2)cc1	EBI2 block 46.8 | EBI2 antag conf inactive | EBI2 agonist inactive | bGal cs inactive
Cc1c(C(=O)Nc2ccc3c4c(cccc24)CC3)cccc1[N+](=O)[O-]	none
CCC(C)(C)C1CCC(=NNC(=S)Nc2ccccc2)CC1 (stereo unspecified)	none
CCCn1c(N2CCN(C(=O)/C=C/C(=O)O)CC2)nc2ccccc21	none
O=C(/C=C/c1cccs1)N1CCN(c2ccc(F)cc2)CC1	EBI2 block 55 | EBI2 antag conf inactive | EBI2 agonist inactive | bGal cs inactive
CCCCOC(=O)Nc1nnc(/C=C/c2ccc(OC)cc2)s1	EBI2 block 54.8 | EBI2 antag conf inactive | EBI2 agonist inactive | bGal cs inactive
CC(=O)c1nn(-c2ccc(Cl)cc2)cc1C(=O)c1ccccc1	EBI2 block 45.9 | EBI2 antag conf inactive | EBI2 agonist inactive | bGal cs inactive
Cc1noc(C)c1C(=O)N1CCN(C(=O)c2sc3cc(Cl)ccc3c2Cl)CC1	EBI2 block 42 | EBI2 antag conf inactive | EBI2 agonist inactive | bGal cs inactive
O=C(CSc1ccccn1)Nc1ccc2[nH]c(=O)[nH]c2c1	none
O=C(CNS(=O)(=O)c1ccccc1)Nc1ccc(C(F)(F)F)cc1	none
CCCCNC(=O)C1C(c2ccc(C(F)(F)F)cc2)=Nc2ccccc2N1C(=O)c1cccc2ccccc12 (stereo unspecified)	none (no result: APJ antagonist, APJ agonist, CCR6 antag, CXCR6 block)
Cc1ccc(NC(=O)C2CCCN(C(=O)Nc3ccc(F)cc3)C2)cc1 (stereo unspecified)	none
CCN(c1ccc(NC(=O)COC(=O)c2ccc(C)s2)cc1)C(C)C	EBI2 block 50 | EBI2 antag conf inactive | EBI2 agonist inactive | bGal cs inactive
O=C(CN1CCN(c2ccc(Cl)cc2[N+](=O)[O-])CC1)N1CCOCC1	none
O=C(/C=C/c1ccc(Cl)cc1)N1CCOCC1	EBI2 block 50 | EBI2 antag conf inactive | EBI2 agonist inactive | bGal cs inactive
